Activity calls are given as the source filed them. No cut-off for these calls is given here.
What was measured:
Rattus norvegicus [1] = experiment: Antihypertensive activity in SHR rat assessed as reduction in mean blood pressure at 5 mg/kg, po measured upto 24 hrs post dosing; assay type: functional, organism-based
In short: (§1)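 Spontaneously hypertensive rats received test agents orally at 5 or 10 mg/kg, with losartan and telmisartan at 10 mg/kg as references. Mean blood pressure was tracked for over 24 h after dosing and compared with a negative control group. Significance versus control was set at p<0.05 and p<0.01.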

Rattus norvegicus [2] = organism: Rattus norvegicus; experiment: (§2) Displacement of [125I]-Sar1,Ile8-angiotensin 2 from AT1 receptor in Sprague-Dawley rat vascular smooth muscle cells after 150 mins by gamma counting analysis
In short: (§3)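 Competition radioligand binding to the AT1 receptor was run on vascular smooth muscle cells with [125I]-AII as the labelled ligand. Affinity is reported as IC50 and Ki, given as ± SEM.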

[3] = as §2; in short: as §3
Rattus norvegicus [4] = experiment: Antihypertensive activity in SHR rat assessed as reduction in mean blood pressure at 10 mg/kg, po measured upto 24 hrs post dosing; assay type: functional; in short: as §1
[5] = Acute toxicity in ICR mouse assessed as mortality at 937 mg/kg, ig administered daily for 2 weeks measured during compound dosing; assay type: organism-based; conditions: in vivo, po
In short: (§4)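 Mice were given single-compound dose groups of 307.20, 384.00, 480.00, 600.00, 750.00 and 937 mg/kg. Body weight of survivors was checked after 2 weeks. Mortality (%) was scored per dose group, and LD50 with 95% confidence interval was derived from log(dose) versus mortality.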

Rattus norvegicus [6] = experiment: Antihypertensive activity in SHR rat assessed as reduction in mean blood pressure at 10 mg/kg, po measured after 6 hrs post dosing; assay type: functional; in short: as §1
Rattus norvegicus [7] = experiment: Antihypertensive activity in po dosed SHR rat assessed as reduction in mean blood pressure measured upto 24 hrs post dosing; assay type: functional, organism-based
In short: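 In spontaneously hypertensive rats, test compounds were given orally at 5 and 10 mg/kg, with losartan and telmisartan references at 10 mg/kg. Mean blood pressure was followed over time to beyond 24 h post-dose and compared with a negative control group. Significance was set at p<0.05 and p<0.01.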

Mus musculus [8] = experiment: Acute toxicity in ICR mouse assessed as pathological changes in organs and tissues at 307.20 to 937, ig administered daily for 2 weeks measured on fifteenth day; assay type: organism-based; conditions: in vivo, po, 336 h
Mus musculus [9] = experiment: Acute toxicity in ICR mouse assessed as hyperthyroidism at 480 to 937 mg/kg, ig administered daily for 2 weeks measured after 6 hrs post last dose; conditions: in vivo, po
[10] = Acute toxicity in ICR mouse assessed as mortality at 384 mg/kg, ig administered daily for 2 weeks measured during compound dosing; assay type: organism-based; conditions: in vivo, po; in short: as §4
[11] = Acute toxicity in ICR mouse assessed as mortality at 750 mg/kg, ig administered daily for 2 weeks measured during compound dosing; assay type: organism-based; conditions: in vivo, po; in short: as §4
Mus musculus [12] = experiment: Acute toxicity in ICR mouse assessed as skin changes at 307.20 mg/kg, ig administered daily for 2 weeks measured during compound dosing; assay type: organism-based; conditions: in vivo, po, 307.2 mg/kg, 336 h; in short: as §4
Mus musculus [13] = experiment: Acute toxicity in ICR mouse assessed as aggressiveness at 307.20 mg/kg, ig administered daily for 2 weeks measured during compound dosing; assay type: organism-based; conditions: in vivo, po, 307.2 mg/kg, 336 h; in short: as §4
Mus musculus [14] = experiment: Acute toxicity in ICR mouse assessed as respiratory movements at 307.20 mg/kg, ig administered daily for 2 weeks measured during compound dosing; assay type: organism-based; conditions: in vivo, po, 307.2 mg/kg, 336 h; in short: as §4
[15] = Acute toxicity in ICR mouse assessed as mortality at 480 mg/kg, ig administered daily for 2 weeks measured during compound dosing; assay type: organism-based; conditions: in vivo, po; in short: as §4
Mus musculus [16] = experiment: Acute toxicity in ICR mouse assessed as respiratory movements at 384 mg/kg, ig administered daily for 2 weeks measured during compound dosing; assay type: organism-based; conditions: in vivo, po, 336 h; in short: as §4
[17] = Acute toxicity in intragastrically dosed ICR mouse assessed as mortality administered daily for 2 weeks measured during compound dosing; assay type: organism-based; conditions: in vivo, po; in short: as §4
Mus musculus [18] = experiment: Acute toxicity in ICR mouse assessed as aggressiveness at 384 mg/kg, ig administered daily for 2 weeks measured during compound dosing; assay type: organism-based; conditions: in vivo, po, 336 h; in short: as §4
Mus musculus [19] = experiment: Acute toxicity in ICR mouse assessed as change in body weight at 307.20 to 937 mg/kg, ig administered daily for 2 weeks during compound dosing; assay type: organism-based; conditions: in vivo, po, 336 h; in short: as §4
Mus musculus [20] = experiment: Acute toxicity in ICR mouse assessed as mobility at 384 mg/kg, ig administered daily for 2 weeks measured during compound dosing; assay type: organism-based; conditions: in vivo, po, 336 h; in short: as §4
[21] = Acute toxicity in ICR mouse assessed as mortality at 600 mg/kg, ig administered daily for 2 weeks measured during compound dosing; assay type: organism-based; conditions: in vivo, po; in short: as §4
Mus musculus [22] = experiment: Acute toxicity in ICR mouse assessed as mobility at 307.20 mg/kg, ig administered daily for 2 weeks measured during compound dosing; assay type: organism-based; conditions: in vivo, po, 307.2 mg/kg, 336 h; in short: as §4
Mus musculus [23] = experiment: Acute toxicity in ICR mouse assessed as obvious untoward reaction at 307.20 to 937, ig administered daily for 2 weeks during compound dosing; assay type: organism-based; conditions: in vivo, po, 336 h; in short: as §4
[24] = Acute toxicity in ICR mouse assessed as mortality at 307.20 mg/kg, ig administered daily for 2 weeks measured during compound dosing; assay type: organism-based; conditions: in vivo, po, 307.2 mg/kg; in short: as §4
Mus musculus [25] = experiment: Acute toxicity in ICR mouse assessed as skin changes at 384 mg/kg, ig administered daily for 2 weeks measured during compound dosing; assay type: organism-based; conditions: in vivo, po, 336 h; in short: as §4

SMILES: CCCCc1nc2c(C)cc(-c3ccccn3)cc2n1Cc1ccc2c(ccn2-c2ccccc2C(=O)O)c1
- Activity (Rattus norvegicus [1]): inactive
- Activity (Rattus norvegicus [2]): Dose-dependent effect
- IC50 [3]: 5.61 nM
- Ki [3]: 4.06 nM
- Activity (Rattus norvegicus [4]): inactive

SMILES: CCCc1nc2c(C)cc(-c3nc4ccccc4n3C)cc2n1Cc1ccc(-c2ccccc2C(=O)O)cc1 [TELMISARTAN]
- Activity (Rattus norvegicus [2]): Dose-dependent effect
- IC50 [3]: 3.8 nM
- Ki [3]: 2.75 nM
- Activity (Rattus norvegicus [4]): Active

SMILES: CCc1nc2c(C)cc(-c3nc4ccccc4n3C)cc2n1Cc1ccc2c(ccn2-c2ccccc2C(=O)O)c1
- Activity (Rattus norvegicus [1]): inactive
- Activity (Rattus norvegicus [2]): Dose-dependent effect
- IC50 [3]: 13.1 nM
- Ki [3]: 8.16 nM
- Activity (Rattus norvegicus [4]): inactive

SMILES: CCCCc1nc(Cl)c(CO)n1Cc1ccc(-c2ccccc2-c2nnn[nH]2)cc1 [LOSARTAN]
- Activity (Rattus norvegicus [2]): Dose-dependent effect
- IC50 [3]: 20.1 nM
- Ki [3]: 13.1 nM
- Activity (Rattus norvegicus [4]): 43 mmHg

SMILES: Cc1cc(-c2nc3ccccc3n2C)cc2c1nc(C)n2Cc1cccc2c1ccn2-c1ccccc1C(=O)O
- Activity (Rattus norvegicus [1]): inactive
- Activity (Rattus norvegicus [2]): Dose-dependent effect
- IC50 [3]: 7.46 nM
- Ki [3]: 4.66 nM
- Activity (Rattus norvegicus [4]): inactive

SMILES: Cc1cc(-c2nc3ccccc3n2C)cc2c1nc(C)n2Cc1ccc2c(ccn2-c2ccccc2C(=O)O)c1
- Activity (Rattus norvegicus [2]): Dose-dependent effect
- IC50 [3]: 8.25 nM
- Ki [3]: 5.13 nM
- Activity (Rattus norvegicus [4]): 44 mmHg

SMILES: CCCCc1nc2c(C)cc(-c3nc4ccccc4n3C)cc2n1Cc1cccc2c1ccn2-c1ccccc1C(=O)O
- Activity (Rattus norvegicus [1]): inactive
- Activity (Rattus norvegicus [2]): Dose-dependent effect
- IC50 [3]: 2.61 nM
- Ki [3]: 1.63 nM
- Activity (Rattus norvegicus [4]): inactive

SMILES: CCc1nc2c(C)cc(-c3nc4ccccc4n3C)cc2n1Cc1cccc2c1ccn2-c1ccccc1C(=O)O
- Activity (Rattus norvegicus [1]): Active
- Activity (Rattus norvegicus [2]): Dose-dependent effect
- IC50 [3]: 1.83 nM
- Ki [3]: 1.14 nM
- Activity (Rattus norvegicus [4]): Active

SMILES: CCc1nc2c(C)cc(-c3ccccn3)cc2n1Cc1cccc2c1ccn2-c1ccccc1C(=O)O
- Activity (Rattus norvegicus [1]): Active
- Activity (Rattus norvegicus [2]): Dose-dependent effect
- IC50 [3]: 3.55 nM
- Ki [3]: 2.57 nM
- Activity (Rattus norvegicus [4]): Active

SMILES: CCCc1nc2c(C)cc(-c3nc4ccccc4n3C)cc2n1Cc1cccc2c1ccn2-c1ccccc1C(=O)O
- mortality at 336 h [5]: 100%
- Activity (Rattus norvegicus [6]): 64 mmHg
- Activity (Rattus norvegicus [7]): Dose-dependent effect
- Activity (Rattus norvegicus [1]): Active
- Activity (Mus musculus [8]): Non-toxic
- Activity (Mus musculus [9]): Toxic
- mortality at 336 h [10]: 10%
- mortality at 336 h [11]: 90%
- Activity (Mus musculus [12]): Non-toxic
- Activity (Mus musculus [13]): Non-toxic
- Activity (Rattus norvegicus [2]): Dose-dependent effect
- IC50 [3]: 0.36 nM
- Ki [3]: 0.23 nM
- Activity (Mus musculus [14]): Non-toxic
- mortality at 336 h [15]: 50%
- Activity (Mus musculus [16]): Non-toxic
- LD50 at 336 h [17]: 526 mg/kg
- Activity (Mus musculus [18]): Non-toxic
- Activity (Mus musculus [19]): Non-toxic
- Activity (Mus musculus [20]): Non-toxic
- mortality at 336 h [21]: 60%
- Activity (Mus musculus [22]): Non-toxic
- Activity (Mus musculus [23]): Non-toxic
- mortality at 336 h [24]: 0%
- Activity (Rattus norvegicus [4]): Active
- Activity (Mus musculus [25]): Non-toxic

SMILES: CCc1nc2c(C)cc(-c3ccccn3)cc2n1Cc1ccc2c(ccn2-c2ccccc2C(=O)O)c1
- Activity (Rattus norvegicus [2]): Dose-dependent effect
- IC50 [3]: 1.17 nM
- Ki [3]: 0.84 nM
- Activity (Rattus norvegicus [4]): 42 mmHg

SMILES: CCCCc1nc2c(C)cc(-c3ccccn3)cc2n1Cc1cccc2c1ccn2-c1ccccc1C(=O)O
- Activity (Rattus norvegicus [1]): Active
- Activity (Rattus norvegicus [2]): Dose-dependent effect
- IC50 [3]: 5.63 nM
- Ki [3]: 4.08 nM
- Activity (Rattus norvegicus [4]): Active

SMILES: CCCc1nc2c(C)cc(-c3ccccn3)cc2n1Cc1cccc2c1ccn2-c1ccccc1C(=O)O
- Activity (Rattus norvegicus [1]): Active
- Activity (Rattus norvegicus [2]): Dose-dependent effect
- IC50 [3]: 4.7 nM
- Ki [3]: 3.4 nM
- Activity (Rattus norvegicus [4]): Active

SMILES: CCCCCc1nc2c(C)cc(-c3nc4ccccc4n3C)cc2n1Cc1cccc2c1ccn2-c1ccccc1C(=O)O
- Activity (Rattus norvegicus [1]): inactive
- Activity (Rattus norvegicus [2]): Dose-dependent effect
- IC50 [3]: 11.3 nM
- Ki [3]: 7.06 nM
- Activity (Rattus norvegicus [4]): inactive

SMILES: CCCCc1nc2c(C)cc(-c3nc4ccccc4n3C)cc2n1Cc1ccc2c(ccn2-c2ccccc2C(=O)O)c1
- Activity (Rattus norvegicus [1]): Active
- Activity (Rattus norvegicus [2]): Dose-dependent effect
- IC50 [3]: 2.23 nM
- Ki [3]: 1.39 nM
- Activity (Rattus norvegicus [4]): Active

SMILES: CCCc1nc2c(C)cc(-c3nc4ccccc4n3C)cc2n1Cc1cccc2c1ccn2-c1ccccc1-c1nnn[nH]1
- Activity (Rattus norvegicus [1]): Active
- Activity (Rattus norvegicus [2]): Dose-dependent effect
- IC50 [3]: 3.39 nM
- Ki [3]: 2.12 nM
- Activity (Rattus norvegicus [4]): Active

SMILES: CCCc1nc2c(C)cc(-c3ccccn3)cc2n1Cc1ccc2c(ccn2-c2ccccc2C(=O)O)c1
- Activity (Rattus norvegicus [2]): Dose-dependent effect
- IC50 [3]: 3.27 nM
- Ki [3]: 2.37 nM
- Activity (Rattus norvegicus [4]): 43 mmHg

SMILES: CCCc1nc2c(C)cc(-c3nc4ccccc4n3C)cc2n1Cc1ccc2c(ccn2-c2ccccc2C(=O)O)c1
- Activity (Rattus norvegicus [1]): Active
- Activity (Rattus norvegicus [2]): Dose-dependent effect
- IC50 [3]: 3.76 nM
- Ki [3]: 2.35 nM
- Activity (Rattus norvegicus [4]): Active

SMILES: CCCCCc1nc2c(C)cc(-c3nc4ccccc4n3C)cc2n1Cc1ccc2c(ccn2-c2ccccc2C(=O)O)c1
- Activity (Rattus norvegicus [2]): Dose-dependent effect
- IC50 [3]: 0.92 nM
- Ki [3]: 0.67 nM
- Activity (Rattus norvegicus [4]): 53 mmHg
